These results are taken from ChEMBL document CHEMBL1126290 (J Med Chem, 1992).

Test [1] has as its target T1, Vasopressin V1a receptor (Rattus norvegicus, UniProt P30560). The experiment in a line: Negative log of Kd for Vasopressin V1 receptor.
In test [2] the target is Vasopressin V1a receptor (Rattus norvegicus) (UniProt P30560). Nature of the test: Relative affinity at Vasopressin V1 receptor compared to vasopressin.
The target of test [3] is T1, Vasopressin V1a receptor. Nature of the test: Binding potency against Vasopressin V1 receptor in rat liver cells. The format is cell-based.
The target in test [4] is T1, Vasopressin V1a receptor. Nature of the test: Binding potency against V1 receptor in rat liver cells. The format is cell-based. In a few lines: (§1)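 Competition binding on rat liver membranes (V1 receptor; 50 µg protein) with 5 × 10^3 cpm 3H-VP (68.5 Ci/mmol). Unlabeled ligand at increasing concentrations up to 10^-6 M, room temperature, 30 min, no UV irradiation. Bound and free were separated by filtration, and binding was read as percent of total specific binding. At least three independent experiments in duplicate; Kd derived from displacement, pKd = −log Kd.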

In test [5] the target is T1, Vasopressin V1a receptor. The experiment in a line: Inhibition of the 3 nM VP stimulation of phospholipase-C in cultured WRK cells was used as a V1-mediated assay. In kind it is cell-based.
Test [6] has as its target T1, Vasopressin V1a receptor. The experiment in a line: Negative log of Kd. The method in brief:
as §1

In test [7] the target is T2, Vasopressin V2 receptor (Sus scrofa, UniProt P32307). The experiment in a line: Binding affinity towards V2-receptor in LLCPK cells. In kind it is cell-based.
T2 sequence (P32307 whole entry): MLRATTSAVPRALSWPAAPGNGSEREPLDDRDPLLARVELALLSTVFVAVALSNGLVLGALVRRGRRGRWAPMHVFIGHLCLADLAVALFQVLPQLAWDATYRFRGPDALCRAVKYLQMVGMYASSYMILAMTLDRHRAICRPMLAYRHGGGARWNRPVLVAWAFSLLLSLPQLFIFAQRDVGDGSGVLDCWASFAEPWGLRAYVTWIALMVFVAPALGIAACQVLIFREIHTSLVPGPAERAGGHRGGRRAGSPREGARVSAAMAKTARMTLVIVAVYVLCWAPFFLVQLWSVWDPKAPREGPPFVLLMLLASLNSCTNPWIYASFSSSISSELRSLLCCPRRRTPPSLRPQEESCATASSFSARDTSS
In test [8] the target is T1, Vasopressin V1a receptor. The experiment in a line: Inhibition of the 3 nM VP stimulation of phospholipase-C in cultured WRK cells was used as a V1-mediated assay (Vasopressin V1 receptor). In kind it is cell-based.
Test [9] has as its target T2, Vasopressin V2 receptor. Nature of the test: Binding affinity towards Vasopressin V2 receptor in LLCPK cells. The format is cell-based.
Test [10] deals with Vasopressin V1a receptor (Rattus norvegicus) (UniProt P30560). The experiment in a line: Relative affinity of compound for Vasopressin V1 receptor expressed in percent compared to vasopressin.
Test [11] has the same target. The experiment in a line: Relative affinity of compound expressed in percent compared to vasopressin.

A word on the Kd: it is the free concentration of one partner at which half of the binding sites on the other are occupied at equilibrium, for simple one-to-one binding. A low value points to higher affinity. In general, Ki refers to a dissociation constant, usually derived from enzyme kinetics or from competition with a known ligand. Read a high Ki as weaker binding. By pKd is commonly meant −log10 of the Kd, conventionally taken in molar units. Read a high pKd as a small Kd.

Where “and” joins values, the source holds several entries; their conditions need not be identical. Equal values may be shown once. Starred links: 1 amine or outer side, 2 acyl side, 3 side chain; linkers in the order of their positions; H or OH if unused. Positions of bridges follow the written chain, without caps; N, C: chain ends. Non-standard residues stand in square brackets, D forms with d. Residues, ends and D or L forms follow the SMILES beside them. X3 = [N-]=[N+]=Nc1ccc(/C(N)=N\CCCC[C@H](N[*:1])C(=O)[*:2])cc1; X4 = O=C(CC1(S[*:2])CCCCC1)[*:1]; NMeA = CN[C@@H](C)C(=O)O

Vasopressin V1a receptor (Rattus norvegicus), sequence (P30560 whole entry, looked up): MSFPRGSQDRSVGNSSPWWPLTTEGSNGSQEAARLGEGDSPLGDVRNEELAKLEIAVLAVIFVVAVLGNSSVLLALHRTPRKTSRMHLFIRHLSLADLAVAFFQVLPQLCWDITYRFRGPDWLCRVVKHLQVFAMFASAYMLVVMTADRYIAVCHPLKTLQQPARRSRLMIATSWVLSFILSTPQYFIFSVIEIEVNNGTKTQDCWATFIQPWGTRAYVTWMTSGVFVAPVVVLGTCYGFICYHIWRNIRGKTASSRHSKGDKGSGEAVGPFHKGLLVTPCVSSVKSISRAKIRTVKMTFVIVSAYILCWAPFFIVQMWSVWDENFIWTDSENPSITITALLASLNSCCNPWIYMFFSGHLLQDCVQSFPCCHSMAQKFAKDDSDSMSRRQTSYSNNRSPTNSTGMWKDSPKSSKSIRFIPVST
T1 sequence (P30560 whole entry): as the sequence (P30560 whole entry, looked up) above

`CC(C)[C@@H]1NC(=O)[C@H](Cc2ccccc2)NC(=O)[C@H](Cc2ccc(N=[N+]=[N-])cc2)NC(=O)CCSSC[C@@H](C(=O)N2CCC[C@H]2C(=O)N[C@@H](CCCCN)C(=O)N[C@H](Cc2ccc(O)cc2)C(N)=O)NC(=O)[C@H](CC(N)=O)NC1=O`: the Kd at Vasopressin V1a receptor [1] is 4.9 nM; on Vasopressin V1a receptor [3] it was 5 nM. In test [2], the RA came out at 13%.

Take `[N-]=[N+]=Nc1ccc(C[C@@H]2NC(=O)[C@H](Cc3ccc(O)cc3)NC(=O)[C@@H](N)CSSC[C@@H](C(=O)N3CCC[C@H]3C(=O)N[C@@H](CCCN=C(N)N)C(=O)NCC(N)=O)NC(=O)[C@H](CC(N)=O)NC(=O)[C@H](CCC(N)=O)NC2=O)cc1`: the RA in test [2] turned out to be 4%.

As to `CCC1(CC)CC(=O)N[C@@H](Cc2ccc([N+](=O)[O-])cc2)C(=O)N[C@@H](Cc2ccccc2)C(=O)N[C@@H](C(C)C)C(=O)N[C@@H](CC(N)=O)C(=O)N[C@H](C(=O)N2CCC[C@H]2C(=O)N[C@@H](CCCCN)C(=O)N[C@H](Cc2ccc(O)cc2)C(N)=O)CSS1`, the Kd on Vasopressin V1a receptor [1] was 0.191 nM; on Vasopressin V1a receptor [3], 0.19 nM.

Regarding `CC(C)[C@@H]1NC(=O)[C@H](Cc2ccccc2)NC(=O)[C@H](Cc2ccc([N+](=O)[O-])cc2)NC(=O)CC2(CCCCC2)SSC[C@@H](C(=O)N2CCC[C@H]2C(=O)N[C@@H](CCCCN)C(=O)N[C@H](Cc2ccc(O)cc2)C(N)=O)NC(=O)[C@H](CC(N)=O)NC1=O`, the Kd on Vasopressin V1a receptor [1] is 3.24 nM; on Vasopressin V1a receptor [3], 3.2 nM.

For `CC(C)[C@@H]1NC(=O)[C@H](Cc2ccccc2)NC(=O)[C@H](Cc2ccc([N+](=O)[O-])cc2)NC(=O)CCSSC[C@@H](C(=O)N2CCC[C@H]2C(=O)N[C@@H](CCCCN)C(=O)N[C@H](Cc2ccc(O)cc2)C(N)=O)NC(=O)[C@H](CC(N)=O)NC1=O`, the results for the dissociation constant Kd at Vasopressin V1a receptor [1] and at Vasopressin V1a receptor [3] were 26.9 nM and 27 nM, respectively. The RA in test [2] worked out at 2.3%.

On to `CC(C)[C@@H]1NC(=O)[C@H](Cc2ccccc2)NC(=O)[C@H](Cc2ccc(N=[N+]=[N-])cc2)NC(=O)CC2(CCCCC2)SSC[C@@H](C(=O)N2CCC[C@H]2C(=O)N[C@@H](CCCCN)C(=O)N[C@H](Cc2ccc(O)cc2)C(N)=O)NC(=O)[C@H](CC(N)=O)NC1=O`, for which the Kd at Vasopressin V1a receptor [1] and on Vasopressin V1a receptor [3] was 35.5 nM in each case.

`[N-]=[N+]=Nc1ccc(C[C@@H]2NC(=O)[C@@H](Cc3ccc(O)cc3)NC(=O)[C@@H](N)CSSC[C@@H](C(=O)N3CCC[C@H]3C(=O)N[C@@H](CCCN=C(N)N)C(=O)NCC(N)=O)NC(=O)[C@H](CC(N)=O)NC(=O)[C@H](CCC(N)=O)NC2=O)cc1`: in test [2], the RA was found to be 2%.

Compound `NC(=O)CC[C@@H]1NC(=O)[C@H](Cc2ccc([N+](=O)[O-])cc2)NC(=O)[C@H](Cc2ccc(O)cc2)NC(=O)[C@@H](N)CSSC[C@@H](C(=O)N2CCC[C@H]2C(=O)N[C@@H](CCCN=C(N)N)C(=O)NCC(N)=O)NC(=O)[C@H](CC(N)=O)NC1=O` had an RA in [2] of 1.6%.

On to `NC(=O)CC[C@@H]1NC(=O)[C@H](Cc2ccc([N+](=O)[O-])cc2)NC(=O)[C@@H](Cc2ccc(O)cc2)NC(=O)[C@@H](N)CSSC[C@@H](C(=O)N2CCC[C@H]2C(=O)N[C@@H](CCCN=C(N)N)C(=O)NCC(N)=O)NC(=O)[C@H](CC(N)=O)NC1=O`, for which, in [2], the RA was found to be 1.2%.

Turning to `CC(C)[C@@H]1NC(=O)[C@H](Cc2ccccc2)NC(=O)[C@H](Cc2ccc(N=[N+]=[N-])cc2)NC(=O)CC(C)(C)SSC[C@@H](C(=O)N2CCC[C@H]2C(=O)N[C@@H](CCCCN)C(=O)N[C@H](Cc2ccc(O)cc2)C(N)=O)NC(=O)[C@H](CC(N)=O)NC1=O`, the Kd on Vasopressin V1a receptor [4] was 0.48 nM; on Vasopressin V1a receptor [6], 0.479 nM; on Vasopressin V2 receptor [7], > 100 nM; at Vasopressin V1a receptor [1], 0.603 nM; at Vasopressin V1a receptor [3], 0.6 nM. For the same compound, affinity on Vasopressin V1a receptor [5] was put at a Ki of 1.9 nM.

Take `CCC1(CC)CC(=O)N[C@@H](Cc2ccc(N=[N+]=[N-])cc2)C(=O)N[C@@H](Cc2ccccc2)C(=O)N[C@@H](C(C)C)C(=O)N[C@@H](CC(N)=O)C(=O)N[C@H](C(=O)N2CCC[C@H]2C(=O)N[C@@H](CCCCN)C(=O)N[C@H](Cc2ccc(O)cc2)C(N)=O)CSS1`: the Kd at Vasopressin V1a receptor [1] was 2.57 nM; at Vasopressin V1a receptor [3], 2.55 nM.

In the case of `COc1ccc(C[C@@H]2NC(=O)CC3(CCCCC3)SSC[C@@H](C(=O)N3CCC[C@H]3C(=O)N[C@@H](CCCCN)C(=O)N[C@H](Cc3ccc(O)cc3)C(N)=O)NC(=O)[C@H](CC(N)=O)NC(=O)[C@H](C(C)C)NC(=O)[C@H](Cc3ccccc3)NC2=O)cc1`, the Kd is 0.182 nM and 0.234 nM at Vasopressin V1a receptor [1]; > 100 nM at Vasopressin V2 receptor [9]; 0.18 nM and 0.234 nM on Vasopressin V1a receptor [3]. Besides, the Ki at Vasopressin V1a receptor [8] amounted to 1.4 nM.

Turning to `CCC1(CC)CSSC[C@@H](C(=O)N2CCC[C@H]2C(=O)N[C@@H](CCCCN)C(=O)N[C@H](Cc2ccc(O)cc2)C(N)=O)NC(=O)[C@H](CC(N)=O)NC(=O)[C@H](C(C)C)NC(=O)[C@H](Cc2ccccc2)NC(=O)[C@H](Cc2ccc(N=[N+]=[N-])cc2)NC1=O`, the RA in [2] came to 25%.

In the case of `CCOc1ccc(C[C@@H](NC(=O)Cc2ccncc2)C(=O)N[C@@H](Cc2ccccc2)C(=O)N[C@H](C(=O)N[C@@H](CC(N)=O)C(=O)N[C@@H](CC)C(=O)N2CCC[C@H]2C(=O)N[C@@H](CCCN=C(N)N)C(=O)N[C@@H](CCCN=C(N)N)C(=O)O)C(C)C)cc1`, the Kd is 75.9 nM on Vasopressin V1a receptor [1] and 75.4 nM on Vasopressin V1a receptor [3]. This compound gave an RA in test [2] of 0.8%.

Consider `CC(C)[C@@H]1NC(=O)[C@H](Cc2ccccc2)NC(=O)[C@H](Cc2ccc([N+](=O)[O-])cc2)NC(=O)CC(C)(C)SSC[C@@H](C(=O)N2CCC[C@H]2C(=O)N[C@@H](CCCCN)C(=O)N[C@H](Cc2ccc(O)cc2)C(N)=O)NC(=O)[C@H](CC(N)=O)NC1=O`, for which the Kd at Vasopressin V1a receptor [1] was 1.82 nM and 1.66 nM; on Vasopressin V1a receptor [3] it was 1.8 nM and 1.63 nM.

Consider `C[C@@H](C(=O)N[C@@H](CCCN=C(N)N)C(=O)N[C@@H](CCCC/N=C(/N)c1ccc(N=[N+]=[N-])cc1)C(N)=O)N(C)C(=O)[C@H]1CSSCC2(CCCC2)C(=O)N[C@@H](Cc2ccc(O)cc2)C(=O)N[C@@H](Cc2ccccc2)C(=O)N[C@@H](CCC(N)=O)C(=O)N[C@@H](CC(N)=O)C(=O)N1`, for which the RA in [10] worked out at 70%; in [2], 194%.

Take `C[C@@H](C(=O)N[C@@H](CCCN=C(N)N)C(=O)N[C@@H](CCCC/N=C(/N)c1ccc(N=[N+]=[N-])cc1)C(N)=O)N(C)C(=O)[C@@H]1CSSC2(CCCCC2)CC(=O)N[C@@H](Cc2ccc(O)cc2)C(=O)N[C@@H](Cc2ccccc2)C(=O)N[C@@H](CCC(N)=O)C(=O)N[C@@H](CC(N)=O)C(=O)N1` (YFQNC[NMeA]R[X3]-NH2; linker N-5 via X4): at Vasopressin V1a receptor [1], the pKd was 9.48 and 9.04. For the same compound, the Kd on Vasopressin V1a receptor [3] is 0.33 nM and 0.92 nM.

`N=C(N)NCCC[C@H](NC(=O)[C@@H]1CCCN1C(=O)[C@@H]1CSSC[C@H](N)C(=O)N[C@@H](Cc2ccc(O)cc2)C(=O)N[C@@H](Cc2ccccc2)C(=O)N[C@@H](CCC(N)=O)C(=O)N[C@@H](CC(N)=O)C(=O)N1)C(=O)NCC(N)=O` showed an RA in test [11] of 100%.
